Experimental data reported in ChEMBL document CHEMBL1157100, “The alkyl-connected 2-amino-6-vinylpurine (AVP) crosslinking agent for improved selectivity to the cytosine base in RNA” (Bioorg Med Chem, 2010).
Active and inactive are the calls of the source.

Columns and labels:
Format in all cases: nucleic-acid assay
Nucleic Acid [1] = assay: Binding affinity to FAM-tagged r-(GAAAYAAGAGGAAAGA)-RNA assessed as crosslinking by PAGE
In short: (§1)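 Reactive ODN at 10 µM with 1 µM FAM-labeled target DNA or RNA in 100 mM NaCl, 50 mM MES pH 5 plus RNase OUT, mixed at 0 °C and then incubated at 37 °C. Reactions were stopped at set times with formamide/EDTA/bromophenol blue buffer. Products were resolved on 15% denaturing polyacrylamide gel with 7 M urea, and FAM band intensities were quantified to give crosslinking yield.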

Nucleic Acid [2] = assay: Binding affinity to FAM-tagged r-(GAAAYAAGAGGAAAGA)-RNA assessed as crosslinking at 10 uM by alkylation method; in short: as §1
Nucleic Acid [3] = assay: Binding affinity to FAM-tagged d-(GAAAYAAGAGGAAAGA)-DNA assessed as crosslinking at 10 uM by alkylation method; in short: as §1

Measured: Activity

CSCCc1nc(N)nc2c1ncn2CC[C@H]1C[C@H](OP(=O)(O)OC[C@H]2O[C@@H](n3cc(C)c(=O)[nH]c3=O)C[C@@H]2OP(=O)(O)OC[C@H]2O[C@@H](n3cc(C)c(=O)[nH]c3=O)C[C@@H]2OP(=O)(O)OC[C@H]2O[C@@H](n3ccc(N)nc3=O)[C@H](O)[C@@H]2OP(=O)(O)OC[C@H]2O[C@@H](n3cc(C)c(=O)[nH]c3=O)C[C@@H]2OP(=O)(O)OC[C@H]2O[C@@H](n3ccc(N)nc3=O)[C@H](O)[C@@H]2OP(=O)(O)OC[C@H]2O[C@@H](n3ccc(N)nc3=O)[C@H](O)[C@@H]2OP(=O)(O)OC[C@H]2O[C@@H](n3cc(C)c(=O)[nH]c3=O)C[C@@H]2OP(=O)(O)OC[C@H]2O[C@@H](n3cc(C)c(=O)[nH]c3=O)C[C@@H]2OP(=O)(O)OC[C@H]2O[C@@H](n3cc(C)c(=O)[nH]c3=O)C[C@@H]2OP(=O)(O)OC[C@H]2O[C@@H](n3ccc(N)nc3=O)[C@H](O)[C@@H]2OP(=O)(O)OC[C@H]2O[C@@H](n3cc(C)c(=O)[nH]c3=O)C[C@@H]2OP(=O)(O)O)[C@@H](COP(=O)(O)O[C@H]2C[C@H](n3cc(C)c(=O)[nH]c3=O)O[C@@H]2COP(=O)(O)O[C@H]2C[C@H](n3cc(C)c(=O)[nH]c3=O)O[C@@H]2COP(=O)(O)O[C@H]2C[C@H](n3cc(C)c(=O)[nH]c3=O)O[C@@H]2COP(=O)(O)O[C@H]2[C@@H](O)[C@H](n3ccc(N)nc3=O)O[C@@H]2CO)O1
active: all assays above
